According to ChEMBL document CHEMBL1221407, “Anthraquinone, cyclopentanone, and naphthoquinone derivatives from the sea fan-derived fungi Fusarium spp. PSU-F14 and PSU-F135” (J Nat Prod, 2010):
Values after ≈ are worked out from the molar mass of the structure shown. Active and inactive are the calls of the source. No cut-off for these calls is given here.

Tests used:
Vero = assay: Cytotoxicity against african green monkey Vero cells; format: cell-based, Chlorocebus sabaeus
Procedure, shortened: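 Vero cells (African green monkey kidney fibroblasts), noncancerous; run in triplicate by the method of Hunt and co-workers.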

KB = assay: Cytotoxicity against human KB cells; format: functional, cell-based
Procedure, shortened: (§1)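 KB (oral human carcinoma) and MCF-7 (human breast cancer) cells; resazurin microplate assay.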

MCF7 = assay: Cytotoxicity against human MCF7 cells; format: functional, cell-based; procedure, shortened: as §1
[1] = tested on: Mycobacterium tuberculosis; assay: Antimycobacterial activity against Mycobacterium tuberculosis H37Ra by green fluorescent protein-based fluorescent assay; format: functional
Plasmodium falciparum = assay: Antimalarial activity against multidrug-resistant Plasmodium falciparum K1 by microculture radioisotope technique; format: functional, organism-based
Cryptococcus neoformans = assay: Antimicrobial activity against Cryptococcus neoformans by colorimetric broth microdilution test; format: functional
Procedure, shortened: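 Colorimetric broth microdilution run to CLSI M27-A2 (reference broth dilution method for yeasts) and Drummond and Waigh.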

Nannizzia gypsea = assay: Antimicrobial activity against Microsporum gypseum by colorimetric broth microdilution test; format: functional
Procedure, shortened: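 Colorimetric broth microdilution run to CLSI M38-A (broth dilution method for filamentous fungi) and Drummond and Waigh.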

[2] = Chlorocebus sabaeus, Vero, read-out: IC50
[3] = Homo sapiens, KB, read-out: IC50
[4] = Plasmodium falciparum, K1, read-out: IC50

SMILES | IC50 (Vero; [2]) | IC50 (KB; [3]) | IC50 (MCF7) | MIC [1] | IC50 (Plasmodium falciparum; [4]) | IC50 (Vero; vero) | IC50 (KB; kb) | IC50 (Plasmodium falciparum) | MIC (Cryptococcus neoformans) | MIC (Nannizzia gypsea)
COC1=CC(=O)c2c(cc3c(c2O)C[C@@H](O)[C@@](C)(O)C3)C1=O [NIGROSPORIN B] | 29 µM | 88 µM | 5.4 µM | 41 µM (≈ 12.5 µg/mL) | 13 µM |  |  |  |  | 
COC1=CC(=O)c2c(O)c3c(c(O)c2C1=O)C=C(C)OC3 [ANHYDROFUSARUBIN] | 58 µM | 2 µM | 0.9 µM | 87 µM (≈ 25.1 µg/mL) | 14 µM |  |  |  |  | 
COc1cc(O)c2c(c1O)[C@H](O)[C@H]1C[C@](C)(O)[C@H](O)[C@@H](O)[C@@H]1C2=O [9ALPHA-HYDROXYHALOROSELLINIA A] | 54 µM | 49 µM | 6.2 µM | 39 µM (≈ 13.3 µg/mL) | 25 µM |  |  |  |  | 
COC1=CC(=O)c2c(O)c(C)c(CC(C)=O)c(O)c2C1=O [JAVANICIN] | 170 µM | 5.7 µM | 13 µM | inactive | 12 µM |  |  |  |  | 
COc1cc(O)c2c(c1O)C(=O)c1cc(C)ccc1C2=O [AUSTROCORTIRUBIN] |  |  | 6.3 µM | inactive |  | Not Active | Not Active | Not Active |  | 
C[C@H]1[C@@H](O)O[C@@H]2O[C@@]3(C)CC[C@H]4[C@H](C)CC[C@@H]1[C@@]24OO3 [ARTENIMOL] |  |  |  |  | 0.004 µM |  |  |  |  | 
COc1cccc2c1C(=O)c1c(O)c3c(c(O)c1C2=O)C[C@@](O)(C(=O)CO)C[C@@H]3O[C@H]1C[C@H](N)[C@H](O)[C@H](C)O1 [DOXORUBICIN] |  | 0.33 µM | 2.18 µM |  |  |  |  |  |  | 
NNC(=O)c1ccncc1 [ISONIAZID] |  |  |  | 0.17 µM (≈ 0.0233 µg/mL) |  |  |  |  |  | 
COC1=CC(=O)c2c(O)c3c(c(O)c2C1=O)CC(C)(O)OC3 (stereo not given) [FUSARUBIN] | 79 µM | 14 µM | 9.8 µM | inactive |  |  |  | Not Active | > 200 µM | > 200 µM
COc1cc(O)c2c(c1O)[C@@H](O)[C@@H](CC(C)=O)[C@@H](CO)C2=O [FUSARNAPHTHOQUINONE A] |  | 130 µM | 22 µM | inactive |  | Not Active |  | Not Active |  | 
CO[C@@H]1CC(=O)c2c(O)c(C)c3cc(C)oc3c2[C@@H]1O [FUSARNAPHTHOQUINONE B] |  |  |  |  |  |  |  |  | > 200 µM | > 200 µM
COC1=CC(=O)c2c(O)c3c(c(O)c2C1=O)C[C@](C)(O)[C@H](O)[C@H]3O [BOSTRYCIN] | 4.2 µM | 0.9 µM | 2.7 µM | inactive | 9.8 µM |  |  |  |  | 
COc1cc(O)c2c(c1O)[C@H](O)[C@H]1C[C@](C)(O)[C@H](O)C[C@@H]1C2=O | 57 µM | 19 µM | 15 µM | inactive |  |  |  | Not Active |  | 
Cc1c2ccncc2c(C)c2c1[nH]c1ccccc12 [ELLIPTECINE] | 4.47 µM | 1.1 µM |  |  |  |  |  |  |  | 
